# Measured values pooled from the literature.
# Each line is one published result; the experiments were not run side by side.
# Organism: Staphylococcus aureus
# Effect on: microbial growth
Compound,assay,test system,conditions,MIC
CO[C@@H]1[C@@H](OC(N)=O)[C@@H](O)[C@H](Oc2ccc3c(O)c(NC(=O)c4ccc(O)c(CC=C(C)C)c4)c(=O)oc3c2C)OC1(C)C,broth dilution,ATCC29213,,0.25 µg/mL
O=C(C=Cc1ccc(O)c(O)c1)Oc1cccc2cccnc12,broth dilution,FDA209,,8 µg/mL
C[C@@H]1O[C@@H](OC[C@H]2O[C@@H](Oc3c(-c4ccc(OCCO)c(OCCO)c4)oc4cc(OCCO)cc(O)c4c3=O)[C@H](O)[C@@H](O)[C@@H]2O)[C@H](O)[C@H](O)[C@H]1O,broth dilution,,16 h,> 1020 µg/mL
CC(C)(C)OC(=O)N[C@H]1CCN(c2cc(C(=O)NCC(=O)O)ccc2NC(=O)c2cc(Br)c(Br)[nH]2)C1,broth dilution,ATCC29213,,> 32 µg/mL
Cc1nn(-c2ccccc2)c2c1C(c1ccc(N(C)C)cc1)N(C(=O)c1ccncc1)N2 (centres unmarked),,MTCC96,24 h,8 µg/mL
Cl.N[C@@H]1CCN(c2cc(C(=O)NCC(=O)O)ccc2NC(=O)c2cc(Br)c(Br)[nH]2)C1,broth dilution,ATCC29213,,> 32 µg/mL
Cc1nn(-c2ccccc2)c2c1C(c1ccc(O)cc1)N(C(=O)c1ccncc1)N2 (centres unmarked),,MTCC96,24 h,> 100 µg/mL
CC1(C)S[C@@H]2[C@H](NC(=O)[C@H](N)c3ccccc3)C(=O)N2[C@H]1C(=O)O,,,24 h,< 1.25 µM
COc1cc(Cc2cnc(N)nc2N)cc(OC)c1OC,broth dilution,FDA209,,16 µg/mL
Cc1[nH]c(C(=O)Nc2ccc(C(=O)NCC(=O)O)cc2N2CC[C@H](N)C2)c(Cl)c1Cl.Cl,broth dilution,ATCC29213,,> 32 µg/mL
Cc1ccccc1NC(=O)C=Cc1ccc(O)c(O)c1,broth dilution,FDA209,,8 µg/mL
C[C@@H]1O[C@@H](OC[C@H]2O[C@@H](Oc3cc(O)c4c(c3)O[C@H](c3ccc(O)cc3)CC4=O)[C@H](O)[C@@H](O)[C@@H]2O)[C@H](O)[C@H](O)[C@H]1O,broth dilution,,16 h,> 250 µg/mL
CC(O)CSc1nnc(Cn2cnc3c2c(=O)n(C)c(=O)n3C)n1-c1ccccc1 (centres unmarked),,,,9000 µg/mL
CN[C@H](CC(C)C)C(=O)N[C@H]1C(=O)N[C@@H](CC(N)=O)C(=O)N[C@H]2C(=O)N[C@H]3C(=O)N[C@H](C(=O)N[C@H](C(=O)O)c4cc(O)cc(O)c4-c4cc3ccc4O)[C@H](O)c3ccc(c(Cl)c3)Oc3cc2cc(c3O[C@@H]2O[C@H](CO)[C@@H](O)[C@H](O)[C@H]2O[C@H]2C[C@](C)(N)[C@H](O)[C@H](C)O2)Oc2ccc(cc2Cl)[C@H]1O,,BAA44 MRSA,,1 µM
CC(C)=CCCC(C)=CC1c2c(C)nn(-c3ccccc3)c2NN1C(=O)c1ccncc1 (centres unmarked),,MTCC96,24 h,> 100 µg/mL
Cc1[nH]c(C(=O)Nc2ccc(C(=O)NCC(=O)O)cc2N2CCN(C(=O)OC(C)(C)C)CC2)c(Cl)c1Cl,broth dilution,ATCC29213,,> 32 µg/mL
CC(C)NCC(COc1cccc2ccccc12)OC(=O)C=Cc1ccc(O)c(O)c1 (centres unmarked),broth dilution,FDA209,,32 µg/mL
C=C/C=C(\C)CC[C@H]1C[C@H](O)CC(=O)O1,broth dilution,ATCC6538P,,256 µg/mL
CC(C)(C)OC(=O)N1CCN(c2cc(C(=O)NCC(=O)O)ccc2NC(=O)c2cc(Br)c(Br)[nH]2)CC1,broth dilution,ATCC29213,,> 32 µg/mL
O=c1c(O[C@@H]2O[C@H](CO)[C@@H](O)[C@H](O)[C@H]2O)c(-c2ccc(O)c(O)c2)oc2cc(O)cc(O)c12,broth dilution,,16 h,> 100 µg/mL
Cc1nn(-c2ccccc2)c2c1C(c1ccc([N+](=O)[O-])cc1)N(C(=O)c1ccncc1)N2 (centres unmarked),,MTCC96,24 h,64 µg/mL
O=C(C=Cc1ccc(O)c(O)c1)OCCc1ccccc1,broth dilution,FDA209,,16 µg/mL
CC(O)CSc1nnc(-c2ccccc2)n1-c1ccccc1 (centres unmarked),,,,2000 µg/mL
Cc1[nH]c(C(=O)Nc2ccc(C(=O)NCC(=O)O)cc2N2CC[C@@H](NC(=O)OC(C)(C)C)C2)c(Cl)c1Cl,broth dilution,ATCC29213,,> 32 µg/mL
Cc1nn(-c2ccccc2)c2c1C(c1c[nH]c3ccccc13)N(C(=O)c1ccncc1)N2 (centres unmarked),,MTCC96,24 h,> 100 µg/mL
CC(O)CSc1nnc(-c2cc3ccccc3o2)n1-c1ccccc1 (centres unmarked),,,,2500 µg/mL
